For assay [1], the target named is Cyclin-dependent kinase 2 (Homo sapiens, UniProt P24941). In words: Inhibition of CDK2 in presence of 100 uM ATP.
In assay [2] the target is Cyclin-dependent kinase 1 (Homo sapiens, UniProt P06493). In words: Inhibition of CDK1 in presence of 100 uM ATP.
A further assay has as its system EJ. In words: Cytotoxicity against human EJ cells after 48 hrs. The assay is classed as functional. The gist of the method:
(§1)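 Exponentially growing cells exposed to test compounds at various concentrations for 48 h, then cell numbers counted; GI50 taken as the concentration giving 50% growth inhibition. Values are means of three experiments.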

In a further assay the test system is HCT-116. In words: Cytotoxicity against human HCT116 cells after 48 hrs. The assay is classed as functional. The note with it: HCT-116, 48 h. The gist of the method:
as §1

The subject of the next assay is A549. In words: Cytotoxicity against human A549 cells after 48 hrs. The class given is functional. The conditions noted are these: A549, 48 h. The method, boiled down: as §1

Sequence of Cyclin-dependent kinase 1 (P06493 whole entry): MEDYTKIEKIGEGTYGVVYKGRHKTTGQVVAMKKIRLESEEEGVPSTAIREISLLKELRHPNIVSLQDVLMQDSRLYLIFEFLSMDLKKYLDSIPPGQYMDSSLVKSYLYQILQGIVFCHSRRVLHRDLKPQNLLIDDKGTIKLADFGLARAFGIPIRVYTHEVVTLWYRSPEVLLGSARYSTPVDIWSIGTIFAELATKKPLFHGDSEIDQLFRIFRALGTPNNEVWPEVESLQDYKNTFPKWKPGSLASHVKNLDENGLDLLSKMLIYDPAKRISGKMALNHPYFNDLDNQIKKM

In general, IC50 refers to the midpoint of a concentration-inhibition curve. Consider `Nc1nccc(-c2cc(N3CCCCC3)ccc2O)n1`, for which the IC50 in assay [1] and in assay [2] was greater than 10000 nM throughout.

For the compound `Nc1nccc(-c2cc(N3CCOCC3)ccc2O)n1`, the IC50 was 790 nM in assay [1] and 2240 nM in assay [2].

In the case of `Nc1nccc(-c2cc(N3CCS(=O)(=O)CC3)ccc2O)n1`, the IC50 in assay [1] came out at 3980 nM; in assay [2], 7500 nM.

In the case of `Nc1nccc(-c2cc(N3CCC(=O)CC3)ccc2O)n1`, the IC50 in assay [1] and in assay [2] was greater than 10000 nM each time.

Regarding `Nc1nccc(-c2cc(N3CCC(O)CC3)ccc2O)n1`, the IC50 in assay [1] worked out at 3760 nM; in assay [2], 10000 nM.

For the compound `Nc1nccc(-c2cc(N3CCC(O)C3)ccc2O)n1` (stereo not drawn), the IC50 in assay [1] is 2110 nM; in assay [2], 2990 nM.

What is called GI50 is the concentration giving 50% growth inhibition. Read a low GI50 as greater sensitivity of the cells. Take `Nc1nccc(-c2cc(N3C[C@H](O)[C@@H](O)C3)ccc2O)n1`: the GI50 in the assay on EJ worked out at 4000 nM; with HCT-116, 2500 nM; with A549, 5500 nM. The IC50 came to 21 nM in assay [1] and 15 nM in assay [2].

For `Cc1cc(-c2cc(N3C[C@H](O)[C@@H](O)C3)ccc2O)nc(N)n1`, the GI50 with EJ was determined as 900 nM; in the assay on HCT-116 it was 400 nM; in the assay with A549, 2000 nM. Further, the IC50 in assay [1] was 42 nM; in assay [2], 20 nM.

With `CCc1cc(-c2cc(N3C[C@H](O)[C@@H](O)C3)ccc2O)nc(N)n1`, the GI50 in the assay with EJ was 1500 nM; in the assay with HCT-116 it was 1000 nM; in the assay with A549, 3000 nM. In addition, the IC50 in assay [1] was found to be 50 nM; in assay [2], 31 nM.

Consider `CC(C)c1cc(-c2cc(N3C[C@H](O)[C@@H](O)C3)ccc2O)nc(N)n1`, for which the GI50 worked out at 1500 nM with EJ, 900 nM in the assay with HCT-116 and 1800 nM with A549. Further, the IC50 in assay [2] came out at 94 nM.

In the case of `CCCCCCc1cc(-c2cc(N3C[C@H](O)[C@@H](O)C3)ccc2O)nc(N)n1`, the values for the 50% growth inhibitory concentration (GI50) in the assay on EJ, with HCT-116 and with A549 were 800 nM, 500 nM and 700 nM, respectively. Moreover, the figures for the IC50 in assay [1] and in assay [2] were 450 nM and 260 nM, respectively.

As to `Nc1nc(-c2cc(N3C[C@H](O)[C@@H](O)C3)ccc2O)cc(C2CC2)n1`, the IC50 in assay [1] and in assay [2] was greater than 10000 nM each time.

On to `Nc1nc(-c2cc(N3C[C@H](O)[C@@H](O)C3)ccc2O)cc(C2CCCC2)n1`, for which the GI50 came out at 900 nM in the assay with EJ, 400 nM with HCT-116 and 2000 nM in the assay with A549. The IC50 in assay [1] worked out at 42 nM; in assay [2], 23 nM.

For `Nc1nc(-c2cc(N3C[C@H](O)[C@@H](O)C3)ccc2O)cc(C2CCCCC2)n1`, the GI50 in the assay with EJ worked out at 1200 nM; in the assay on HCT-116, 800 nM; in the assay on A549, 1200 nM. In addition, the values for the IC50 in assay [1] and in assay [2] were 52 nM and 45 nM, respectively.

For the compound `Nc1nc(-c2cc(N3C[C@H](O)[C@@H](O)C3)ccc2O)cc(C2CCCCCC2)n1`, the GI50 worked out at 700 nM with EJ, 300 nM with HCT-116 and 600 nM in the assay with A549. Moreover, the figures for the IC50 in assay [1] and in assay [2] were 90 nM and 31 nM, respectively.

As to `Nc1nc(-c2cc(N3C[C@H](O)[C@@H](O)C3)ccc2O)cc(C2CCCNC2)n1` (stereo partly drawn), the GI50 in the assay on EJ, in the assay on HCT-116 and in the assay on A549 was greater than 10000 nM in each case. Also, the IC50 in assay [1] is 360 nM; in assay [2], 220 nM.

Turning to `Nc1nc(-c2cc(N3C[C@H](O)[C@@H](O)C3)ccc2O)cc(C2CCNCC2)n1`, the results for the IC50 in assay [1] and in assay [2] were 200 nM and 340 nM, respectively. The same compound gave a concentration for 50% growth inhibition (GI50) with HCT-116 greater than 10000 nM.

For `CN(C)c1cc(-c2cc(N3C[C@H](O)[C@@H](O)C3)ccc2O)nc(N)n1`, the half-maximal inhibitory concentration (IC50) in assay [1] is 250 nM; in assay [2], 280 nM. The GI50 with HCT-116 is greater than 10000 nM.

As for `Nc1nc(-c2cc(N3C[C@H](O)[C@@H](O)C3)ccc2O)cc(N2CCOCC2)n1`, the IC50 in assay [1] came to 940 nM; in assay [2], 1000 nM. This compound also had a GI50 in the assay with HCT-116 greater than 10000 nM.

Consider `CN1CCN(c2cc(-c3cc(N4C[C@H](O)[C@@H](O)C4)ccc3O)nc(N)n2)CC1`, for which the figures for the IC50 in assay [1] and in assay [2] were 300 nM and 420 nM, respectively. Further, in the assay on HCT-116, the GI50 was greater than 10000 nM.

With `Nc1nc(NCCN2CCOCC2)cc(-c2cc(N3C[C@H](O)[C@@H](O)C3)ccc2O)n1`, the IC50 was 450 nM in assay [1] and 790 nM in assay [2]. The compound further came in with a GI50 in the assay with HCT-116 greater than 10000 nM.

On to `Nc1nc(NC2CCCC2)cc(-c2cc(N3C[C@H](O)[C@@H](O)C3)ccc2O)n1`, for which the results for the GI50 in the assay on EJ, in the assay on HCT-116 and in the assay with A549 were 4500 nM, 3000 nM and 7000 nM, respectively. The IC50 came out at 15 nM in assay [1] and 19 nM in assay [2].

As to `Nc1nc(NC2CCCCC2)cc(-c2cc(N3C[C@H](O)[C@@H](O)C3)ccc2O)n1`, the figures for the GI50 in the assay on EJ, with HCT-116 and in the assay on A549 were 2000 nM, 900 nM and 1500 nM, respectively. For the same compound, the IC50 in assay [1] was found to be 60 nM; in assay [2], 20 nM.
